Assay outcomes: PubChem, several laboratories
Most compounds without a hit are left out; they make up all but 2.5% or so of the library.
UHRF1 MBD2 ctr: UHRF1 methyl-DNA binding inhibition; inhibition, % at 4.4 µM; Q96T88; 0.75% of 370,000 active; UHRF1 binding to methylated oligo, TR-FRET; in the data active means inhibition above about 21%;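 further: UHRF1 SRA domain binding a hemimethylated CpG hairpin DNA probe; 0% = median of test compound wells and 100% = reference inhibitor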
Target sequence (Q96T88 whole entry, looked up, the tested form may be a part): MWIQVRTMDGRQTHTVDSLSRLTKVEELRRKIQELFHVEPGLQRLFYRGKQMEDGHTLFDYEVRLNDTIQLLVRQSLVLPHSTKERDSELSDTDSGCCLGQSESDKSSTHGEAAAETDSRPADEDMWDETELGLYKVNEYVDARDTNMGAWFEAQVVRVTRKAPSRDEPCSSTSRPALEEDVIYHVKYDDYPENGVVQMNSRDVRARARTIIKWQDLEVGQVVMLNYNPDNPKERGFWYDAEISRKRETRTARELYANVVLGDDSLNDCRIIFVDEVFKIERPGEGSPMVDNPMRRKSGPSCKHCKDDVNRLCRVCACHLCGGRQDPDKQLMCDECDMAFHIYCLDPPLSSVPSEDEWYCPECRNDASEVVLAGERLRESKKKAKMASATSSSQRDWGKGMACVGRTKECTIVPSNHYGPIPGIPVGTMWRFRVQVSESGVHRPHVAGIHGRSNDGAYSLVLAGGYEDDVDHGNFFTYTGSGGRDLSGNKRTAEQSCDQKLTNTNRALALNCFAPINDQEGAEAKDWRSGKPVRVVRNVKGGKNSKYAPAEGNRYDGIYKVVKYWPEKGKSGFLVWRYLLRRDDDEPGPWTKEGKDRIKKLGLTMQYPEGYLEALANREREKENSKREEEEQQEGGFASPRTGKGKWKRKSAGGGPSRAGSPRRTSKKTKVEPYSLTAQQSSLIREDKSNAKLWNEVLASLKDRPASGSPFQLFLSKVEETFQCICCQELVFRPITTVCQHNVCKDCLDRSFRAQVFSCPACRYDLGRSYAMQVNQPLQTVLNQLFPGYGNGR
Pemphigus Ab inh: inhibitors of pemphigus antibody binding to human desmoglein-3; P32926; DSG3-coupled beads, scFv-anti-DSG3-GFP binding, flow cytometry; stronger effect = lower value; binding (percent of control), % at 10 µM; 0.48% of 310,000 active;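 active means binding more than 3 SD below its plate's average and above zero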;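 further: hits lower antibody fragment binding to DSG3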
SUMO1-SIM PPI: SUMO1-SIM interaction modulation; P63165; SUMO1 binding to a labelled peptide, TR-FRET, 1 h; inhibition, % at 20 µM; 0.33% of 360,000 active; AID 602429; in the data active means inhibition above about 37%
DNMT1 inh: blocks human DNA methyltransferase DNMT1; P26358; 0.83% of 360,000 active; inhibition (reported as % activation of signal), % at 10 µM; DNMT1 molecular beacon, Hinp1I cleavage, fluorescence; in the data active means inhibition above about 50%
MBD2 DNA inh: blocks human MBD2 binding to methylated DNA; Q9UBB5; TR-FRET, MBD2 binding to methylated oligonucleotide; inhibition, % at 4.4 µM; 0.31% of 370,000 active; in the data active means inhibition above about 13%
NS3 helicase inh: blocks Hepatitis C virus NS3 helicase unwinding; NS3 helicase DNA unwinding, Cy5 molecular beacon fluorescence; inhibition, % at 10.9 µM; 0.56% of 290,000 active; AID 1800;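 active means inhibition above the mean of all tested compounds plus 3 SD, set per campaign, cut at about 35% in these data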;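 further: 0% = DMSO wells and 100% = thioflavine S control wells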
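Control set: DMSO versus 110 µM thioflavine S; Material: NS3 helicase fragment of HCV; Measured by: Cy5 fluorescence at 0 and 60 min, beacon hairpin quenching; Read-out basis: percent inhibition from t60/t0 fluorescence ratio; Times: reaction time 60 min, 25 °C; Repeats: single replicate; Compound dosing: single dose, 10.9 µM nominal final, DMSO 0.8% final.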
DNMT1 confirm: DNMT1 inhibition confirmation, single concentration; shares compounds with DNMT1 inh; DNMT1 molecular beacon HinP1I cleavage, fluorescence; inhibition, % at 10 µM; 8% of 2,300 active; AID 602385;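 active means average inhibition of at least 30% in the single-concentration confirmation test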
Beacon interf: counter-screen for DNMT1 inhibitors: spectral interference; 1% of 2,300 active; DNMT1 molecular beacon spectral interference counterscreen, fluorescence 485/520; AID 602387; activation (fluorescence interference), % at 10 µM; shares compounds with DNMT1 inh;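 active means activation of at least 30% at 10 µM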;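 further: DNMT1 catalytic domain with a HinP1I cleavage step and a FAM/dabcyl DNA beacon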
The depositor's hits bear a star; ? = inconclusive; · = no result given; ! = repeats disagree.

SMILES	UHRF1 MBD2 ctr	Pemphigus Ab inh	SUMO1-SIM PPI	DNMT1 inh	MBD2 DNA inh	NS3 helicase inh	DNMT1 confirm	Beacon interf
CC(C)(O)/C=C/C(=O)[C@](C)(O)C1[C@H](O)C[C@@]2(C)C3CC=C4C(C=C(O[C@@H]5O[C@H](CO)[C@@H](O)[C@H](O)[C@H]5O)C(=O)C4(C)C)[C@]3(C)C(=O)C[C@]12C (stereo partly drawn)	2	99	1	5	5	·	·	·
CCOc1ccc(CCNC(=O)CCNC(=O)c2ccco2)cc1OCC	0	103	2	7	2	5	·	·
CC1(C)CC(=O)C(C2NCCc3ccccc32)=C(O)C1 (stereo not drawn)	8	87	-1	1	2	-13	·	·
Fc1cccc(Cl)c1Cc1noc(/C=C/c2ccccc2)n1	0	94	-7	-5	-4	-5	·	·
CCCCNc1ccc(C(CC(N)=O)NC(=O)Cc2cccc3ccccc23)cc1[N+](=O)[O-] (stereo not drawn)	-2	108	-4	51*	0	·	6	12
O=C1/C(=C/c2ccco2)Cc2ccccc21	-11	102	-16	59*	-5	11	5	1
O=C(CCNS(=O)(=O)c1ccccc1C(F)(F)F)N1CCCCCCC1	-2	·	2	52*	-1	·	2	3
CC(C)[C@H](NC(=O)c1ccco1)C(=O)OCc1cc(=O)n2c(n1)sc1ccccc12	3	115	11	84*	9	1	17	-1
CCc1ccc(NC(=O)COC(=O)/C=C/c2ccco2)cc1	25*	112	-7	50*	4	·	3	3
CCc1nc(N[C@@H](Cc2c[nH]c3ccccc23)C(=O)O)c2oc3ccccc3c2n1	-1	99	8	-1	3	0	·	·
Cc1cc(SCC(=O)N2CCCC2=O)nc2c(C)cccc12	4	107	-2	80*	2	·	3	-1
CCOC(=O)c1ccc(NC(=O)c2ccc(CO)c(C(=O)NC3CCN(C(=O)OCC)CC3)c2)cc1	5	?	-2	-4	-9	-4	·	·
COc1ccc2nc(/C(C#N)=C\c3ccc(Oc4ccc([N+](=O)[O-])cn4)cc3)[nH]c2c1	-1	106	-3	57*	3	2	2	2
C#CCOCCOCCOCCNc1nc(N2CCN(C(=O)CCCCCCCCCCNC(=O)[C@H]([C@@H](C)CC)n3cc(CCCCCN)nn3)CC2)nc(N2CCN(C(=O)CCCCCCCCCCNC(=O)[C@H](CO)n3cc(CCCCCN)nn3)CC2)n1	·	115	-139	-65	·	·	·	·
NC(=N\N=Cc1ccco1)/C(N)=N/N=Cc1ccco1	1	105	2	55*	0	·	4	4
Cc1ccc(/C=c2\sc3nc(-c4ccccc4Br)nn3c2=O)o1	15	106	24	104*	-1	33	4	2
CCOc1ccc(N=C2NC(=O)S/C2=C\c2ccc(OC)cc2)cc1	-2	95	-4	64*	-1	2	3	4
Cc1ccc(O)c(-c2cc(C(=O)Nc3ccc(S(=O)(=O)Nc4nccc(C)n4)cc3)[nH]n2)c1	1	86	18	2	-1	-5	·	·
Cc1cccc(C)c1NC(=O)COc1ccc2c(C)c(Cc3ccccc3)c(=O)oc2c1C	64*	86	1	57*	2	-9	0	-5
CCOC(=O)c1c(CN(C)C)n(C)c2c(O)c(N=NC(N)=O)c3ccc(Br)cc3c12	12	105	-3	14	6	-100	·	·
O=C(NCc1ccco1)C1Cc2ccccc2CN1S(=O)(=O)c1ccccc1F (stereo not drawn)	12	100	13	71*	-1	22	6	4
CSc1nsc(/C=C/Nc2ccc(C(=O)O)cc2)c1C#N	-8	90	14	66*	-5	26	9	9
Cc1c(C)c2cc(Cl)c(OCC(=O)Nc3ccccn3)cc2oc1=O	-3	106	71*	65*	3	·	3	4
Cc1ccccc1NC1=CC(=O)CC(C)(C)C1	6	98	-1	3	7	-4	·	·
O=C(Nc1ccc(Cl)cc1)C1CCCCN1S(=O)(=O)c1ccccc1 (stereo not drawn)	-2	·	20	0	4	·	·	·
SMILES	UHRF1 MBD2 ctr	Pemphigus Ab inh	SUMO1-SIM PPI	DNMT1 inh	MBD2 DNA inh	NS3 helicase inh	DNMT1 confirm	Beacon interf
O=C(NCCc1ccccc1)c1n[nH]c2ccccc12	2	98	4	0	0	-8	·	·
Cc1cnn(-c2cc(N/N=C/c3ccccc3F)ncn2)c1	5	98	-2	56*	-3	1	3	-3
CC(=O)NN1C(=O)/C(=C\c2ccc(Br)o2)SC1=S	0	118	25	81*	-5	34	2	2
COc1ccc(Cn2c(-c3ccc(C)cc3)nc3c(c(=O)c4ccccc4n3C)c2=O)cc1	-4	100	5	83*	4	-1	2	4
CCOC(=O)c1c(C)[nH]c(C(=O)OC(C)C(=O)Nc2ccc(C)cc2)c1C (stereo not drawn)	0	95	3	74*	-1	·	-2	-2
CN(C)CCNC(=O)c1cccc(-c2cnc3c(NC=O)cc(-c4ccccc4F)cn23)c1	2	·	9	-4	3	·	·	·
CCOc1ccc(OCC)c(NS(=O)(=O)c2ccc3c(c2)n(C)c(=O)c(=O)n3C)c1	3	95	1	-3	-1	-6	·	·
CCCn1c(SCC(=O)NC(=O)Nc2ccc(C)cc2C)n[nH]c1=O	-2	98	0	6	-2	1	·	·
O=Cc1c(N2CCSCC2)nc2ccccn2c1=O	5	107	-9	-1	-1	12	·	·
CCN(CC(=O)Nc1ccc(OC)cc1)CC(=O)Nc1ccc(Cl)cc1F	2	124	-3	1	2	-11	·	·
CC(CNc1ccccc1O)C(=O)O (stereo not drawn)	19	123	-3	64*	-6	14	2	0
O=C(CN1C(=O)c2ccccc2C1=O)Nc1ccc(-c2nc3ccccc3o2)cc1	7	104	-5	78*	-1	2	2	2
COc1ccc(NC(=O)c2cc3c(=O)n(C)c4ccccc4c3s2)cc1OC	-2	92	4	75*	3	1	2	-2
Cc1ccc(/C=c2\sc3nc(-c4ccco4)nn3c2=O)o1	·	101	44*	105*	·	25	0	-1
C/C(=N/NC(=O)C1CCCN1C(=O)c1ccc([N+](=O)[O-])cc1)c1ccc(Br)cc1 (stereo not drawn)	1	·	-31	1	2	-1	·	·
COc1cc(/C=C(/C#N)C(=O)Nc2ccccc2)c(Br)cc1OCc1ccc(C(=O)O)cc1	13	94	3	2	6	19	·	·
